According to ChEMBL document CHEMBL1147918, “Novel 5-substituted 1-pyrazolol analogues of ibotenic acid: synthesis and pharmacology at glutamate receptors” (Bioorg Med Chem, 2007):

Experiments:
[1] = Displacement of [3H]AMPA from AMPA receptor in rat cortical membrane; format: cell membranes
Summary of the method: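 Rat brain membranes prepared per Ransom and Stec; native AMPA receptor affinity measured with 5 nM [3H]AMPA. Means of at least three to four independent experiments; values as pIC50 or pKi ± SEM.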

[2] = Displacement of [3H]KA from KA receptor in rat cortical membrane; format: cell membranes
Summary of the method: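 Native kainate receptor binding on rat brain membranes (Ransom and Stec preparation) using 5 nM [3H]KA. Means of at least three to four independent experiments, reported as pIC50 or pKi ± SEM.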

[3] = target: Glutamate NMDA receptor; experiment: Displacement of [3H]CGP39653 from NMDA receptor in rat cortical membrane; format: cell membranes
Summary of the method: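 NMDA receptor affinity on rat brain membranes prepared per Ransom and Stec, radioligand 2 nM [3H]CGP39653. Means of at least three to four independent experiments; pIC50 or pKi ± SEM.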

[4] = target: T1, Metabotropic glutamate receptor 1 (Rattus norvegicus, UniProt P23385); experiment: Agonist activity at rat mGluR1a receptor expressed in CHO cells assessed as effect on intracellular calcium level; format: functional, cell-based
T1 sequence (P23385 whole entry): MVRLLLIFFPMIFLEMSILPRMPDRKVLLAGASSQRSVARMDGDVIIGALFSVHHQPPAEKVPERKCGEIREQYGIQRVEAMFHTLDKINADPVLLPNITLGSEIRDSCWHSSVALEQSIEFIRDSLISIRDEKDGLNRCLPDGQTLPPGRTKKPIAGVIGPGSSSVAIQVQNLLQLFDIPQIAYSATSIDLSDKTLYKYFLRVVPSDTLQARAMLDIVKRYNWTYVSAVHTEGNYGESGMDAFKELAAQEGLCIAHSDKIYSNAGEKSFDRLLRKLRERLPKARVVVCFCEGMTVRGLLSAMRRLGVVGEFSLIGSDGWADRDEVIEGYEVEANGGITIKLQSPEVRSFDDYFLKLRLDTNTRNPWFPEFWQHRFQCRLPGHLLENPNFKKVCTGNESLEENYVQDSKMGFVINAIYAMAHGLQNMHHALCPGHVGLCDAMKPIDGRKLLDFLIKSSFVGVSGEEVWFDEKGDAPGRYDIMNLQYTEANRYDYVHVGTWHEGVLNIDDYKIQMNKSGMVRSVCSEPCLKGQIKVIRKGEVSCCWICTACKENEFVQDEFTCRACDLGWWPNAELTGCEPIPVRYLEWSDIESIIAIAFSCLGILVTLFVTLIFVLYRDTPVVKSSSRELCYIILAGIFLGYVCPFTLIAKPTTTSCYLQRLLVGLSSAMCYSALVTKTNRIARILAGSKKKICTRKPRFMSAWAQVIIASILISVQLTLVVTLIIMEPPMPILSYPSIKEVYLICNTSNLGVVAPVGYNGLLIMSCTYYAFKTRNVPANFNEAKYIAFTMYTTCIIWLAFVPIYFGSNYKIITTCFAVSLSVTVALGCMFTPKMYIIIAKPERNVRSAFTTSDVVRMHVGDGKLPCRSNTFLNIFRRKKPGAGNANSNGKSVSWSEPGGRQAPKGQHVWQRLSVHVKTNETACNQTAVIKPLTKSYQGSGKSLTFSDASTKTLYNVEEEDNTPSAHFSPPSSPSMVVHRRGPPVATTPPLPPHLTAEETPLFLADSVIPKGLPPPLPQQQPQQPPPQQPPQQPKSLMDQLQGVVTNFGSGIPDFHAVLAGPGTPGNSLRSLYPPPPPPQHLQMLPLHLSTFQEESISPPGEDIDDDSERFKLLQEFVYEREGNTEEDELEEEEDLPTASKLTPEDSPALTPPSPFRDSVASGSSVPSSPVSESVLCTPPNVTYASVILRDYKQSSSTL
Summary of the method: (§1)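 Means of at least three independent experiments, expressed as pEC50 or pKi ± SEM.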

[5] = target: T2, Metabotropic glutamate receptor 2 (Rattus norvegicus, UniProt P31421); experiment: (§2) Agonist activity at rat mGluR2 receptor expressed in CHO cells assessed as effect on intracellular cAMP level; format: functional, cell-based; summary of the method: as §1
T2 sequence (P31421 whole entry): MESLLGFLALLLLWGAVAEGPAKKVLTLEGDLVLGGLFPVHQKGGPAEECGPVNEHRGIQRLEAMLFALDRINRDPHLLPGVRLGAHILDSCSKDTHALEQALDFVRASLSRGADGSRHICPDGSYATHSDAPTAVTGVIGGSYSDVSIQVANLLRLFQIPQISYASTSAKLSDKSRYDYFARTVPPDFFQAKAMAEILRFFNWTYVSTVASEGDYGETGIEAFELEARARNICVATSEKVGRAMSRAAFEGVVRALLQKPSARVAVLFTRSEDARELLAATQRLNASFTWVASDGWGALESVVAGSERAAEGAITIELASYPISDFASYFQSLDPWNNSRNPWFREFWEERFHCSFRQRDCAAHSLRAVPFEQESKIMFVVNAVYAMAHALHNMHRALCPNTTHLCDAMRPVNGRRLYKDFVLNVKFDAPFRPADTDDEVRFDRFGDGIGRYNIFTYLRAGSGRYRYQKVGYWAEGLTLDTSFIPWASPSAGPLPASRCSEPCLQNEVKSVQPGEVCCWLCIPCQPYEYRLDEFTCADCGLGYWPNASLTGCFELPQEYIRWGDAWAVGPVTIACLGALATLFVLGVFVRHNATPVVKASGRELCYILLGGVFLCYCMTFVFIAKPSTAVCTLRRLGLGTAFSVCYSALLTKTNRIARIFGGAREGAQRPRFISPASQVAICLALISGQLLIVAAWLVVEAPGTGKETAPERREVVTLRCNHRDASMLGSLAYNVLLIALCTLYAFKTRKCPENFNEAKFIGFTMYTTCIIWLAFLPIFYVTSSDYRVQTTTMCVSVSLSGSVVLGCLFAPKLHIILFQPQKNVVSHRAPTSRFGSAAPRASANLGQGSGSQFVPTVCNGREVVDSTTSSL

[6] = target: Metabotropic glutamate receptor 4 (Rattus norvegicus, UniProt P31423); experiment: Agonist activity at rat mGluR4 receptor expressed in CHO cells assessed as effect on intracellular cAMP level; format: functional, cell-based; summary of the method: as §1
Chain of Metabotropic glutamate receptor 4 (P31423 whole entry): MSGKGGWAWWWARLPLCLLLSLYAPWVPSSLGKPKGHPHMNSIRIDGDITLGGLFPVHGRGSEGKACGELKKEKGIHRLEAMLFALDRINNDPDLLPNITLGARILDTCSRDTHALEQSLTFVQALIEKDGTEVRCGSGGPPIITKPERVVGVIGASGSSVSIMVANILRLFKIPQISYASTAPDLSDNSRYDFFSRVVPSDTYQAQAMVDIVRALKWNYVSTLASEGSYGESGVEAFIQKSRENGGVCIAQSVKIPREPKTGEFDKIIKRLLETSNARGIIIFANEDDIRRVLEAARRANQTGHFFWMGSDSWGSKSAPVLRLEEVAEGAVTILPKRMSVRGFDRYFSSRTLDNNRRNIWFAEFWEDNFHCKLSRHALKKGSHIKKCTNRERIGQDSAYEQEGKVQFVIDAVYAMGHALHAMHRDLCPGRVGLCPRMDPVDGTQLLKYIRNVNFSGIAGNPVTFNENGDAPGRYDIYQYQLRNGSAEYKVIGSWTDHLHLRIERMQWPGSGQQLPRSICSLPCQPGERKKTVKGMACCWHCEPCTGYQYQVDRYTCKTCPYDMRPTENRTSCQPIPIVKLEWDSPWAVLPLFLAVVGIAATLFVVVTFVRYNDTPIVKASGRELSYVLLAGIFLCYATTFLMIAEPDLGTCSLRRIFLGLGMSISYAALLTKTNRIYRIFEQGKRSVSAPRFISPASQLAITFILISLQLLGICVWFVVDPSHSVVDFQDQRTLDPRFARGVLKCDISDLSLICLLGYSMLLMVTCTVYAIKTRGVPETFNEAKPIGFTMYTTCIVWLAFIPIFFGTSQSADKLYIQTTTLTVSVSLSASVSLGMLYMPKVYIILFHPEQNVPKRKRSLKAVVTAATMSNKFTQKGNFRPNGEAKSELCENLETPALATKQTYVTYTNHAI

[7] = target: T2, Metabotropic glutamate receptor 2; experiment: Antagonist activity at rat mGluR2 receptor expressed in CHO cells assessed as effect on intracellular cAMP level; format: functional, cell-based; summary of the method: as §1
[8] = target: Metabotropic glutamate receptor 2 (Rattus norvegicus) (UniProt P31421); experiment: as §2; format: functional, cell-based; summary of the method: as §1
Chain of Metabotropic glutamate receptor 2 (Rattus norvegicus) (P31421 19-872 limits assumed): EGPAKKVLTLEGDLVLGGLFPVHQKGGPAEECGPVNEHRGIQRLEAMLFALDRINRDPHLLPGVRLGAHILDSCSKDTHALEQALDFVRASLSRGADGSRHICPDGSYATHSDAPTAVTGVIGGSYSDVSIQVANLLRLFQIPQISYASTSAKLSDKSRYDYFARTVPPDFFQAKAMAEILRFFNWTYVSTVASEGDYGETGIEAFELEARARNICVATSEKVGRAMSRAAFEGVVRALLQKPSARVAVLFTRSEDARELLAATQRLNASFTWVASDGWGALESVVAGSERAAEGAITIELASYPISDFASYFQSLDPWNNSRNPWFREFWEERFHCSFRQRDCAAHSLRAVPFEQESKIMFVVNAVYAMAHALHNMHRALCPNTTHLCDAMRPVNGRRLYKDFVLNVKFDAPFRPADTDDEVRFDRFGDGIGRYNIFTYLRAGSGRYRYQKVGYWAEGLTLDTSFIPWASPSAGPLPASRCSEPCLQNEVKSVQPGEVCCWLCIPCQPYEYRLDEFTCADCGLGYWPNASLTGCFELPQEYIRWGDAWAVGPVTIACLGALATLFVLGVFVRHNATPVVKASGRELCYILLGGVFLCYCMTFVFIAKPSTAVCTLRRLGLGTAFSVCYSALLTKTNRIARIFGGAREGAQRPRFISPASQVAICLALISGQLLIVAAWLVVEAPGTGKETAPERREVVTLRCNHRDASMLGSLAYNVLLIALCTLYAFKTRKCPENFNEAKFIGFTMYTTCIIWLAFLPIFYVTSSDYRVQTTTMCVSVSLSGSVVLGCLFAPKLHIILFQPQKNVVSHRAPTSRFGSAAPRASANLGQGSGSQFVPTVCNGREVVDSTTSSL

[9] = target: T1, Metabotropic glutamate receptor 1; experiment: Antagonist activity at rat mGluR1a receptor expressed in CHO cells assessed as effect on intracellular calcium level; format: functional, cell-based; summary of the method: as §1

IC50 [1]	IC50 [2]	Ki [3]	EC50 [4]	EC50 ([5]; read-out: EC50)	EC50 [6]	Ki [7]	Log IC50 [2]	Log Ki [3]	Ki ([9]; read-out: Ki)	Ki ([9]; read-out: Log Ki (converted))	SMILES	EC50 ([5]; read-out: Log EC50 (converted))	Activity [8]
> 100 µM	> 100 µM	> 100 µM	> 1000 µM	> 1000 µM	> 1000 µM	–	–	–	–	–	CCCCc1c(C(N)C(=O)O)cnn1O (racemic)	–	–
> 100 µM	> 100 µM	> 100 µM	> 1000 µM	72 µM	> 1000 µM	–	–	–	–	–	CCCc1c(C(N)C(=O)O)cnn1O (racemic)	67.6 µM	–
> 100 µM	> 100 µM	35 µM	> 1000 µM	> 1000 µM	> 1000 µM	–	–	-4.47	–	–	NC(C(=O)O)c1cnn(O)c1CC1CC1 (racemic)	–	–
> 100 µM	> 100 µM	54 µM	–	–	> 1000 µM	67 µM	–	–	260 µM	–	NC(C(=O)O)c1cnn(O)c1CCCc1ccccc1 (racemic)	–	–

Second part, the compound before the results:

SMILES	IC50 [1]	IC50 [2]	Ki [3]	EC50 [4]	EC50 ([5]; read-out: EC50)	EC50 [6]	Ki [7]	Log IC50 [2]	Log Ki [3]	Ki ([9]; read-out: Ki)	Ki ([9]; read-out: Log Ki (converted))	EC50 ([5]; read-out: Log EC50 (converted))	Activity [8]
NC(C(=O)O)c1cnn(O)c1CC1CCCCC1 (racemic)	> 100 µM	> 100 µM	> 100 µM	> 1000 µM	–	> 1000 µM	32 µM	–	–	–	–	–	–
NC(C(=O)O)c1cnn(O)c1C(c1ccccc1)c1ccccc1 (racemic)	> 100 µM	47 µM	> 100 µM	> 1000 µM	> 1000 µM	> 1000 µM	–	-4.33	–	–	–	–	–
CCCCCc1c(C(N)C(=O)O)cnn1O (racemic)	> 100 µM	> 100 µM	> 100 µM	> 1000 µM	> 1000 µM	> 1000 µM	–	–	–	–	–	–	–
NC(C(=O)O)c1cnn(O)c1Br (racemic)	> 100 µM	> 100 µM	25 µM	> 1000 µM	170 µM	> 1000 µM	–	–	–	–	–	151 µM	43%
NC(C(=O)O)c1cnn(O)c1-c1ccccc1 (racemic)	> 100 µM	> 100 µM	> 100 µM	> 1000 µM	–	> 1000 µM	180 µM	–	–	–	–	–	–
CCc1c(C(N)C(=O)O)cnn1O (racemic)	> 100 µM	> 100 µM	32 µM	> 1000 µM	57 µM	> 1000 µM	–	–	–	–	–	–	–
NC(C(=O)O)c1cnn(O)c1CCc1ccccc1 (racemic)	> 100 µM	> 100 µM	> 100 µM	–	> 1000 µM	> 1000 µM	–	–	–	230 µM	195 µM	–	–
NC(C(=O)O)c1cnn(O)c1Cc1ccccc1 (racemic)	> 100 µM	> 100 µM	67 µM	> 1000 µM	–	> 1000 µM	120 µM	–	–	–	–	–	–
